One block for each molecule: values may come before it. The source made the active and inactive calls. No cut-off for these calls is given here.
Legend:
[1] = system: Plasmodium berghei; experiment: Inhibition of Plasmodium berghei recombinant CDPK1 by fluorescence assay in presence of rhodamine-labeled ParM
In short: (§1)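 Recombinant CDPK1 (P. berghei or P. vivax) ATPase activity followed with an ADP-sensitive biosensor, rhodamine-labeled ParM; reaction progress tracked as rising fluorescence from ADP accumulation on a plate reader.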

[2] = target: Phosphorylase kinase (Homo sapiens) (UniProt P15735+P46020+P46019+Q93100+Q16816); experiment: Inhibition of human PHK at 1 uM; format: protein-complex assay
[3] = Metabolic stability in mouse liver microsomes after 30 mins; format: ADME, Microsome; conditions: read-out: Stability
[4] = target: Calcium/calmodulin-dependent protein kinase type 1 (Homo sapiens) (UniProt Q14012); experiment: Inhibition of human CAMK1 at 1 uM
[5] = target: T1, NUAK family SNF1-like kinase 1 (Homo sapiens) (UniProt O60285); experiment: Inhibition of human NUAK1 at 1 uM
T1 sequence (whole entry): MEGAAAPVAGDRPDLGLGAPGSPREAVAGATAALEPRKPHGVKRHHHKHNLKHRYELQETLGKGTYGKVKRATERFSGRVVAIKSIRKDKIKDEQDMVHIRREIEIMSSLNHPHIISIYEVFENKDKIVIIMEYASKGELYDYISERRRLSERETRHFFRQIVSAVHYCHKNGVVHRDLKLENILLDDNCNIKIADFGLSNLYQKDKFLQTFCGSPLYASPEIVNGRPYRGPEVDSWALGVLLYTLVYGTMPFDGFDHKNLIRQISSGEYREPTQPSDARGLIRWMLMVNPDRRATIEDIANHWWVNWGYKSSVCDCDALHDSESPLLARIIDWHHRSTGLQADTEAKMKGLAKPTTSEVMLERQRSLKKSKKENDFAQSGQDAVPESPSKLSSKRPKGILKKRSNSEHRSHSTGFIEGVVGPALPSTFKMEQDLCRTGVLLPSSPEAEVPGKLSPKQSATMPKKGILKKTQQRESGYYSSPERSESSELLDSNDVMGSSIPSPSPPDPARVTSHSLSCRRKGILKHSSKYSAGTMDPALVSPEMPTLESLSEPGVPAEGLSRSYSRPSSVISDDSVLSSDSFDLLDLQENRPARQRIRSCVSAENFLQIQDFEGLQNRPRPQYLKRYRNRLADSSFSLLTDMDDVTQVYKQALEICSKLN

[6] = Metabolic stability in human liver microsomes after 30 mins; format: ADME, Microsome; conditions: read-out: Stability
[7] = target: Receptor tyrosine-protein kinase erbB-4 (Homo sapiens) (UniProt Q15303); experiment: Inhibition of human HER4 at 1 uM
[8] = target: Ribosomal protein S6 kinase alpha-1 (Homo sapiens) (UniProt Q15418); experiment: Inhibition of human RSK1 at 1 uM
[9] = system: Plasmodium vivax; experiment: Inhibition of Plasmodium vivax recombinant CDPK1 by fluorescence assay in presence of rhodamine-labeled ParM; in short: as §1
[10] = target: Tyrosine-protein kinase Lck (Homo sapiens) (UniProt P06239); experiment: Inhibition of human LCK at 1 uM
[11] = target: Tyrosine-protein kinase Yes (Homo sapiens) (UniProt P07947); experiment: Inhibition of human YES1 at 1 uM
[12] = target: T2, Serine/threonine-protein kinase D1 (Homo sapiens) (UniProt Q15139); experiment: Inhibition of human PKD1 at 1 uM
T2 sequence (whole entry): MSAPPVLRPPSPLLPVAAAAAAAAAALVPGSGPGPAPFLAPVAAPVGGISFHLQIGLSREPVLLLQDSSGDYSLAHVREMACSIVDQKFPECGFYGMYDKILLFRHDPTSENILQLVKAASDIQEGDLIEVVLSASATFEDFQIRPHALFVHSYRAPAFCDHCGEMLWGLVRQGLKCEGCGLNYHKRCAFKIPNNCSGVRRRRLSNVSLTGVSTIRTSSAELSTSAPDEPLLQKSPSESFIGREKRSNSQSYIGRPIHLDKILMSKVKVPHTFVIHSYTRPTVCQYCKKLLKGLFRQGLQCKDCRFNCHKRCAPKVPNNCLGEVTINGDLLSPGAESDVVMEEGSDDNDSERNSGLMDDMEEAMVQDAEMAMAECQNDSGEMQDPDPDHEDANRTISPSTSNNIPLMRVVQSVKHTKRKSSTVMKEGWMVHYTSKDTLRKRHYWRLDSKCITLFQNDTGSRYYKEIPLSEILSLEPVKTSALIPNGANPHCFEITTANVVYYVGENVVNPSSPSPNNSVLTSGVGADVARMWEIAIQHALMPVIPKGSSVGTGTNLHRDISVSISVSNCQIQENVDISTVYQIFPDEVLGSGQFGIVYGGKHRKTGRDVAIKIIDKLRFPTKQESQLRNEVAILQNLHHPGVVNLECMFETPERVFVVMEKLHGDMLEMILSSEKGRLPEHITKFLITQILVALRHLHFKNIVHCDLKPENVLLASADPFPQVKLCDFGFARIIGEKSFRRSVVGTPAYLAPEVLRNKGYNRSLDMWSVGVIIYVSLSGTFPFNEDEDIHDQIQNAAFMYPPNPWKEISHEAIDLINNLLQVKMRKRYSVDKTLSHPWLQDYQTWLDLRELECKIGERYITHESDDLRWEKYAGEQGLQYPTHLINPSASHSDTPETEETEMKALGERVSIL

[13] = organism: Homo sapiens; experiment: Inhibition of human VEGFR at 1 uM
[14] = target: Dual specificity mitogen-activated protein kinase kinase 1 (Homo sapiens) (UniProt Q02750); experiment: Inhibition of human MKK1 at 1 uM
[15] = target: Aurora kinase B (Homo sapiens) (UniProt Q96GD4); experiment: Inhibition of human Aurora B at 1 uM
[16] = Intrinsic clearance in mouse; format: ADME, organism-based; conditions: in vivo
[17] = target: Serine/threonine-protein kinase Chk2 (Homo sapiens) (UniProt O96017); experiment: Inhibition of human CHK2 at 1 uM
[18] = target: Proto-oncogene tyrosine-protein kinase Src (Homo sapiens) (UniProt P12931); experiment: Inhibition of human SRC at 1 uM
[19] = target: T3, Mitogen-activated protein kinase kinase kinase kinase 2 (Homo sapiens) (UniProt Q12851); experiment: Inhibition of human GCK at 1 uM
T3 sequence (whole entry): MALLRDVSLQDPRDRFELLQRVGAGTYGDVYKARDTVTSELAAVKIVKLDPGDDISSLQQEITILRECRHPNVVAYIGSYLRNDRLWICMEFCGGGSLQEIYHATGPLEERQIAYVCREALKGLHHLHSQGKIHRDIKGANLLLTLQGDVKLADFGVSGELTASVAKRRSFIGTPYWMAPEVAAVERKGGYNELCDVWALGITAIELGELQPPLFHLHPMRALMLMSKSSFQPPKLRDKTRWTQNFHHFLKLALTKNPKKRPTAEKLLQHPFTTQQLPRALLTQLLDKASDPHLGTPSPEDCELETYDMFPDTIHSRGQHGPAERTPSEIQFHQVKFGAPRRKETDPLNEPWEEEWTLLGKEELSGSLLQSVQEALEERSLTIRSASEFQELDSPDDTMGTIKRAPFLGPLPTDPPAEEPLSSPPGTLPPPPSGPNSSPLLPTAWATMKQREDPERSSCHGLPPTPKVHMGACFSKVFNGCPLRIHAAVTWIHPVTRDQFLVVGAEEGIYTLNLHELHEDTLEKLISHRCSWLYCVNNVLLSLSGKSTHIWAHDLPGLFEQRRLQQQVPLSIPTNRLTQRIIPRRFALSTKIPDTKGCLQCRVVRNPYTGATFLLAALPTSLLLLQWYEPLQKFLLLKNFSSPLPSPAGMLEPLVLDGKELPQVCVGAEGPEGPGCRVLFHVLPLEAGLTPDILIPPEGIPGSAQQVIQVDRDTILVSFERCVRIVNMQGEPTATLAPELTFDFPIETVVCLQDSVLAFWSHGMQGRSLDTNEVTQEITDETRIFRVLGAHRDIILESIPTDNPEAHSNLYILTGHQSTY

[20] = target: Mitogen-activated protein kinase kinase kinase 9 (Homo sapiens) (UniProt P80192); experiment: Inhibition of human MLK1 at 1 uM
Sequence of Mitogen-activated protein kinase kinase kinase 9 (Homo sapiens) (P80192 whole entry, looked up): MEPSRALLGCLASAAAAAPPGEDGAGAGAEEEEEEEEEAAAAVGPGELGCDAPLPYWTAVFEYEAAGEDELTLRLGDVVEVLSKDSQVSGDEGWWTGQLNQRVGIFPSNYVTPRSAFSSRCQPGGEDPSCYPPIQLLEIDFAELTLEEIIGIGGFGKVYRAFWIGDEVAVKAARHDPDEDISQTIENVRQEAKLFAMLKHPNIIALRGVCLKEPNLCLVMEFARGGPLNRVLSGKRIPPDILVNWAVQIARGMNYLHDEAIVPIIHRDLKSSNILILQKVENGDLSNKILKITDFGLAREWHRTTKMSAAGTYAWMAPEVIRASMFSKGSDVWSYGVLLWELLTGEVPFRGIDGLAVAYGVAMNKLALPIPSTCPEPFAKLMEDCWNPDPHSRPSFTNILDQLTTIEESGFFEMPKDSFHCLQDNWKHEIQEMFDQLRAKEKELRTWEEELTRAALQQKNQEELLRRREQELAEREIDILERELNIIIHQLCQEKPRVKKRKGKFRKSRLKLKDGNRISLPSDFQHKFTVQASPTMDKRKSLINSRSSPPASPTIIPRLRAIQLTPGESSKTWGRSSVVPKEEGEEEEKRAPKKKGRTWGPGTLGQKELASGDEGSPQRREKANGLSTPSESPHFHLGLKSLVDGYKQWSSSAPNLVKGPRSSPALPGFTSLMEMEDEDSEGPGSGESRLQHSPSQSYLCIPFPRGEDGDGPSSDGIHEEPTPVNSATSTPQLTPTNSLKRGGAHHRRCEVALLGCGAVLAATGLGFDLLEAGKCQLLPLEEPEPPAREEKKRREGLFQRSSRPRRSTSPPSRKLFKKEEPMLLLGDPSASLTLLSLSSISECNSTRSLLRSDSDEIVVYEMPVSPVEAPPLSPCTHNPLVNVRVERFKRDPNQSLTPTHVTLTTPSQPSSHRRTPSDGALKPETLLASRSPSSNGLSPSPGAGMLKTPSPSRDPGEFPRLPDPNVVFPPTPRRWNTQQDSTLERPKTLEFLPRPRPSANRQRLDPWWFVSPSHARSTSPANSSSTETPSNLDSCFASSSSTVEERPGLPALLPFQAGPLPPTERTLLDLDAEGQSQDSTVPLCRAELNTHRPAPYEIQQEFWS

Sequence of Ribosomal protein S6 kinase alpha-1 (Homo sapiens) (Q15418 whole entry): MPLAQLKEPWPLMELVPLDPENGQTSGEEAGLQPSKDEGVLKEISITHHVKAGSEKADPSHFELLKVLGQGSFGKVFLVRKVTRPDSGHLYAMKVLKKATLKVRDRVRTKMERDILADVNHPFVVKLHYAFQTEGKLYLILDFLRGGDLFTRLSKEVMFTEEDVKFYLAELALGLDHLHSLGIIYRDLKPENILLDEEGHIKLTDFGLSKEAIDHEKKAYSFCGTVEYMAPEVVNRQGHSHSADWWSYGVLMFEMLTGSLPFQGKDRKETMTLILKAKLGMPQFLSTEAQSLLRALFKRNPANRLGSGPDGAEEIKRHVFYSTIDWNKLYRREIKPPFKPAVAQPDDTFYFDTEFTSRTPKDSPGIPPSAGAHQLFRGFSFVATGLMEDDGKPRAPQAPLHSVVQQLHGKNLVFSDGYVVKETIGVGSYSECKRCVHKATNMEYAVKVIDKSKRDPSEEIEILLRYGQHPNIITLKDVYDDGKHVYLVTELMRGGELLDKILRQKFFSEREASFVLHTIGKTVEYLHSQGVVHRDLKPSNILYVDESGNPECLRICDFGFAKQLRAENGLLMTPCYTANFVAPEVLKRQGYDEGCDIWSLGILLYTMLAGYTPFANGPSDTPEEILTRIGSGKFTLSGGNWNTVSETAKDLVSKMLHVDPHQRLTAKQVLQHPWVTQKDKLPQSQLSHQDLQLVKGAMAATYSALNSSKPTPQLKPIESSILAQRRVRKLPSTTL
Sequence of Proto-oncogene tyrosine-protein kinase Src (Homo sapiens) (P12931 2-536 limits assumed): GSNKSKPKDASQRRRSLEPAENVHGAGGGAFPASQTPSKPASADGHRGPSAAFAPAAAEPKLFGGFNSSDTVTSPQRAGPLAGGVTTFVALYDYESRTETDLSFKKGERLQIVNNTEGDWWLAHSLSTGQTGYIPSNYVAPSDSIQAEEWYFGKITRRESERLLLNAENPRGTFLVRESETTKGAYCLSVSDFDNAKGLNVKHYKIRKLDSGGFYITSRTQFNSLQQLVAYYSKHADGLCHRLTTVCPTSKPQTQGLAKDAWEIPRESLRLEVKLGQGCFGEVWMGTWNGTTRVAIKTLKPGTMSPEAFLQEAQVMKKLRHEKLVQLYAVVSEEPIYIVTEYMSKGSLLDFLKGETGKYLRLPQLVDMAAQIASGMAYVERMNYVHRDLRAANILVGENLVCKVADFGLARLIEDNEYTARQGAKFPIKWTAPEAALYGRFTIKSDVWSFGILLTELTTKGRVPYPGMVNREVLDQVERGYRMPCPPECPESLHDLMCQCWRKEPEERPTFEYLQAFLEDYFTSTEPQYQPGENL
Sequence of Dual specificity mitogen-activated protein kinase kinase 1 (Homo sapiens) (Q02750 whole entry): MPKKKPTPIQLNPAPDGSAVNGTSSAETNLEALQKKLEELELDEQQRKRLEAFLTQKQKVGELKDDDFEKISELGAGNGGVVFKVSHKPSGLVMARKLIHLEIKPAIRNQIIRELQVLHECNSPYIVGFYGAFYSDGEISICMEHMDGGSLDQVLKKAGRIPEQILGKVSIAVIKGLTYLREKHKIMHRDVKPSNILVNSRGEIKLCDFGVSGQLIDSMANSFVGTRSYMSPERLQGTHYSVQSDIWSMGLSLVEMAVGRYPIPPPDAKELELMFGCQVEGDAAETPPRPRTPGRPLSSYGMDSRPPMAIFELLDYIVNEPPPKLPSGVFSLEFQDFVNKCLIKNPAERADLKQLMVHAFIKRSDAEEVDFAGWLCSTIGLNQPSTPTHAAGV
Sequence of Receptor tyrosine-protein kinase erbB-4 (Homo sapiens) (Q15303 whole entry): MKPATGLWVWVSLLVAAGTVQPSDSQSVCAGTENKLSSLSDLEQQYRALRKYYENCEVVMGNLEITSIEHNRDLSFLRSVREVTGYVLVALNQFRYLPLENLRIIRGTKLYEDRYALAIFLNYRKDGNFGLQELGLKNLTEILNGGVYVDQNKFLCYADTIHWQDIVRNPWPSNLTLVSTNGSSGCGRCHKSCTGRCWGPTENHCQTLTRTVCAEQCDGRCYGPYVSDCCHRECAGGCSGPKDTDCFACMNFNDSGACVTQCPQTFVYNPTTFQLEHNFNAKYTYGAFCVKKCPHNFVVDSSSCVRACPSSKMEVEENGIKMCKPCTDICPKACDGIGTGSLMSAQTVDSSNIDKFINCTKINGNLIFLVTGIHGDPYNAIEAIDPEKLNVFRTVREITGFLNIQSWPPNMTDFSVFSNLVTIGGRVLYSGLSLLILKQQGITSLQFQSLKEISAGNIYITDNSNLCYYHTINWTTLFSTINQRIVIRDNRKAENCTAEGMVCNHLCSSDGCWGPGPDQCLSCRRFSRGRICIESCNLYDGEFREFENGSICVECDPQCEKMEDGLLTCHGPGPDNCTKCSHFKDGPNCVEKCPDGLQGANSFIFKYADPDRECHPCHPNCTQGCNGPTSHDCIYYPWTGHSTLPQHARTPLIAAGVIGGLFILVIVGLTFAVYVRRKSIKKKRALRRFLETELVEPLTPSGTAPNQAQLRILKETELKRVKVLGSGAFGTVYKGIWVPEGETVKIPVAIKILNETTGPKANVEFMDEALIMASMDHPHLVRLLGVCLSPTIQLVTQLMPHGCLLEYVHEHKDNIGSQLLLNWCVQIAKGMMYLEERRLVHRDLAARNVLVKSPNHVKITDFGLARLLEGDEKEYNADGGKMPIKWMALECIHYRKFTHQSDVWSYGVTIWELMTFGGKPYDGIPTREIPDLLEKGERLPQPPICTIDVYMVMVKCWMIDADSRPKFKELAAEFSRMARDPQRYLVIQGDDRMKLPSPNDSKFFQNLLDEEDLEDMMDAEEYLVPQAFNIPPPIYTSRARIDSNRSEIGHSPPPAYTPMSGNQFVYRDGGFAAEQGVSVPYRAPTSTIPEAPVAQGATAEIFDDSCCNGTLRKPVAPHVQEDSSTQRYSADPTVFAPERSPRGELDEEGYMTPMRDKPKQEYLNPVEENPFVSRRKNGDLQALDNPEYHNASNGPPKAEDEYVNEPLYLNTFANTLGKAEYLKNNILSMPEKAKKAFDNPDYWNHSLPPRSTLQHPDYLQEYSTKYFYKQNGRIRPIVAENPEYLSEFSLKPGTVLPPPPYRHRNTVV
Sequence of Serine/threonine-protein kinase Chk2 (Homo sapiens) (O96017 whole entry): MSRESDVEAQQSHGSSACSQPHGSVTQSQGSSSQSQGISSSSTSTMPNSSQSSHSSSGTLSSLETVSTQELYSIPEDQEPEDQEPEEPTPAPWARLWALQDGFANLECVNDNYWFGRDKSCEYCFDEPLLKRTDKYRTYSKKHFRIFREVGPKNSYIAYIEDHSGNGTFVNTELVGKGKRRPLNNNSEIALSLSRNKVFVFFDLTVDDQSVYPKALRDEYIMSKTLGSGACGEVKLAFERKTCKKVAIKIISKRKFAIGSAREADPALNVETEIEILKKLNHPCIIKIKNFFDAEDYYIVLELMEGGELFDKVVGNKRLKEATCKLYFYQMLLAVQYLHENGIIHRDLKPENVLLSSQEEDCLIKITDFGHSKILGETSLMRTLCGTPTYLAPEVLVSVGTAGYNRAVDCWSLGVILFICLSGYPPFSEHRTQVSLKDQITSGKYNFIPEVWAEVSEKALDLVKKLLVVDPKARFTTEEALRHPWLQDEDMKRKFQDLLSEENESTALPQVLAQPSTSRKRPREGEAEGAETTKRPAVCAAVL
Sequence of Calcium/calmodulin-dependent protein kinase type 1 (Homo sapiens) (Q14012 whole entry, looked up): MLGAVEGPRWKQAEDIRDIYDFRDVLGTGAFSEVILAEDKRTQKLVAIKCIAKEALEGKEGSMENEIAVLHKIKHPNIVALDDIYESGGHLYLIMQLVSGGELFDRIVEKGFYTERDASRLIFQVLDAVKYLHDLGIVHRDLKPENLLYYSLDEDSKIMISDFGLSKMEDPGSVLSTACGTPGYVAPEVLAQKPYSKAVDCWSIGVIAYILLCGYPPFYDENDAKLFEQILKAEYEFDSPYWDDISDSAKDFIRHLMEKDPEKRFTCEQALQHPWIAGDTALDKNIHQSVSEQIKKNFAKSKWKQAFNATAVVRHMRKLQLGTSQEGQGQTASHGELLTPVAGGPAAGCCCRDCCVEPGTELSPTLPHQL

inhibition [1]: Active
SMILES: CC(C)CCNC(=O)c1ccc(-c2cnc3ccc(NC4CCN(C)CC4)nn23)cc1

inhibition [1]: Active
SMILES: CCCCNc1ccc(-c2cnc3ccc(NC4CCN(C)CC4)nn23)cn1

inhibition [1]: Active
SMILES: COC(=O)Nc1cccc(-c2cnc3ccc(NC4CCN(C)CC4)nn23)c1

inhibition [1]: Active
SMILES: CC(C)CCNc1nccc(-c2cnc3ccc(NC4CCN(C)CC4)nn23)n1

inhibition [1]: Active
SMILES: CC(C)CCNc1ncc(-c2cnc3ccc(NC4CCN(C)CC4)nn23)cn1

inhibition [1]: Active
SMILES: CC(=O)Nc1cccc(-c2cnc3ccc(N[C@H]4CC[C@H](N)CC4)nn23)c1

inhibition [1]: Active
SMILES: COCCNc1ccc(-c2cnc3ccc(NC4CCN(C)CC4)nn23)cn1

inhibition [1]: Active
SMILES: CN1CCC(Nc2ccc3ncc(-c4cccc(NC(=O)C5CC5)c4)n3n2)CC1

inhibition [1]: Active
SMILES: CC(C)CCNc1cc(-c2cnc3ccc(NC4CCN(C)CC4)nn23)ccn1

inhibition [1]: Active
SMILES: CN1CCC(Nc2ccc3ncc(-c4ccc(NCC5CC5)nc4)n3n2)CC1

inhibition [10]: Active
inhibition [11]: Active
inhibition [12]: Active
inhibition [1]: Active
remaining at 0.5 h [3]: 63%
inhibition [13]: Active
inhibition [14]: Active
inhibition [15]: Active
CLint scaled [16]: 49.7 mL/min/kg
inhibition [17]: Active
inhibition [5]: Active
inhibition [18]: Active
inhibition [8]: Active
inhibition [19]: Active
inhibition [20]: Active
inhibition [9]: Active
SMILES: CC(C)CCNc1ccc(-c2cnc3ccc(NC4CCN(C)CC4)nn23)cn1

Second part, the molecule before the results:

SMILES: CC(C)CCNc1ccc(-c2cnc3ccc(NC4CN(C)C4)nn23)cn1
inhibition [1]: Active

SMILES: CC(C)CCNC(=O)c1ccc(-c2cnc3ccc(N[C@H]4CC[C@H](N)CC4)nn23)cc1
inhibition [1]: Active

SMILES: N#Cc1ccc(-c2cnc3ccc(NCCc4cccnc4)nn23)cc1
inhibition [1]: Active

SMILES: CC(C)CCNc1ncc(-c2cnc3ccc(N[C@H]4CC[C@H](N)CC4)nn23)cn1
inhibition [1]: Active

SMILES: NC(=O)c1ccc(-c2cnc3ccc(NCCc4cccnc4)nn23)cc1
inhibition [1]: Active

SMILES: CC(C)CCNc1ccc(-c2cnc3ccc(N4CCC(N)CC4)nn23)cn1
inhibition [2]: Active
inhibition [1]: Active
remaining at 0.5 h [3]: 90%
inhibition [4]: Active
inhibition [5]: Active
remaining at 0.5 h [6]: 90%
inhibition [7]: Active
inhibition [8]: Active
inhibition [9]: Active

SMILES: CC(C)CCNc1ccc(-c2cnc3ccc(NC4CCNCC4)nn23)cn1
inhibition [1]: Active

SMILES: Fc1cccc(-c2cnc3ccc(NCCc4cccnc4)nn23)c1
inhibition [1]: Active

SMILES: CC(=O)Nc1cccc(-c2cnc3ccc(NCCc4ccccn4)nn23)c1
inhibition [1]: Active

SMILES: CC(C)CCNc1ccc(-c2cnc3ccc(NC4CCN(C)C4)nn23)cn1 (centres undefined)
inhibition [1]: Active
remaining at 0.5 h [3]: 74%
remaining at 0.5 h [6]: 63%
inhibition [8]: Active
inhibition [9]: Active

SMILES: CC(C)CCOc1ccc(-c2cnc3ccc(N[C@H]4CC[C@H](N)CC4)nn23)cn1
inhibition [1]: Active

SMILES: CC(C)CCNc1ccc(-c2cnc3ccc(N4CCC(N(C)C)CC4)nn23)cn1
inhibition [1]: Active
remaining at 0.5 h [3]: 84%
remaining at 0.5 h [6]: 80%

SMILES: CC(C)CCNc1ccc(-c2cnc3ccc(N4CCN(C)CC4)nn23)cn1
inhibition [1]: Active

SMILES: NC(=O)c1ccc(-c2cnc3ccc(NCCc4ccccn4)nn23)cc1
inhibition [1]: Active

Source: ChEMBL document CHEMBL2380237, “Substituted imidazopyridazines are potent and selective inhibitors of Plasmodium falciparum calcium-dependent protein kinase 1 (PfCDPK1)” (Bioorg Med Chem Lett, 2013)
